# KCNQ1 inh: blocks the human KCNQ1 potassium channel; 1.3% of 310,000 active; B-score at 10 µM; AID 2642; CHO-K1 KCNQ1, FluxOR thallium flux fluorescence; active compounds read high;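 active = compounds whose thallium flux B-score, printed positive for inhibition, exceeds three library SD while starting fluorescence stays within three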;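 note: channel opened by potassium depolarization with thallium stimulus after 20 min compound exposure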
# KCNK3 block: human KCNK3 channel inhibition, primary screen. O14649. CHO-KCNK3 thallium flux, FluxOR fluorescence; active compounds read low. AID 602410. B-score at 10 µM. 0.84% of 340,000 active;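 active = B-score under library mean minus 4 SD, starting fluorescence ratio at most library mean plus 5 SD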;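 note: more negative B-score means stronger inhibition of thallium flux through KCNK3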
# Kir21 block: inhibitors of mouse Kir2.1 inward-rectifier potassium channel. HEK293-Kir2.1, FluxOR thallium flux fluorescence; active compounds read low. B-score at 10 µM. 0.85% of 310,000 active;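 active = fluorescence ratio B-score at or below minus 3 SD of library scores, with starting-brightness B-score within 2 SD, cut at about -4.2 in these data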;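 note: channel flux triggered by added potassium and thallium sulfate stimulus; B-score of peak minus minimum fluorescence over baseline after thallium stimulus; more negative B-score means stronger Kir2.1 block with less thallium influx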
# hERG rescue: compounds protecting human hERG from proarrhythmic drug block; Q12809; CHO-hERG, FluxOR thallium flux, dofetilide IC70 present; activation (rescue from dofetilide block), less the hit threshold, % at 10 µM; 0.51% of 310,000 active;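 active = activation above the mean of controls blocked by dofetilide plus 5 SD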;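 note: thallium influx through hERG after potassium depolarization seen as dye fluorescence rise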
# KCNK9 block: inhibitors of human KCNK9 two-pore domain potassium channel; Q9NPC2; HEK293 KCNK9, FluxOR thallium flux fluorescence; active compounds read low; B-score at 10 µM; 1.2% of 310,000 active;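 active = ratio B-score over 3 SD below the library mean, with starting fluorescence within 5 SD of its mean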;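 note: negative B-score means less thallium flux so channel inhibition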
# Target sequence (Q9NPC2 whole entry, looked up, the tested form may be a part): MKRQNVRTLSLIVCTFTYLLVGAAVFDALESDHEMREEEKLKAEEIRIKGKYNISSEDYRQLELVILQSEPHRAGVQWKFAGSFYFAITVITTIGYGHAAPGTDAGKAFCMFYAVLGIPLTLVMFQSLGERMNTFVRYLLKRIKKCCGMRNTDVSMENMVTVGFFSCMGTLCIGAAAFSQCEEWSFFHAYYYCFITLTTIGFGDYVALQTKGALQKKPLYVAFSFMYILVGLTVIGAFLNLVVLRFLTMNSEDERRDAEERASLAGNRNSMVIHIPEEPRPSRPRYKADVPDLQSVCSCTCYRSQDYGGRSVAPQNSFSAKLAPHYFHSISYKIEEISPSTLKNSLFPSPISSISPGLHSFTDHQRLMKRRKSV
# KCNQ1 pot: potentiates or activates the human KCNQ1 potassium channel; P51787; CHO-K1 KCNQ1, thallium flux FluxOR fluorescence; active compounds read high; B-score at 10 µM; 0.35% of 310,000 active; AID 2648;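 active = fluorescence ratio B-score, a plate-corrected score, at least three library SD, with initial intensity B-score within 5 SD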
#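 assay system = KCNQ1-transfected CHO-K1 cells | medium = assay buffer with matched DMSO | probe or stimulus = depolarizing K+/Tl+ stimulus, K2SO4 and Tl2SO4 each 12.5 mM in 5x stock | dosing = single dose | incubation = dye 90 min, compound 20 min, room temperature | detection = kinetic FluxOR fluorescence, 10 s baseline plus 110 s post-stimulus | evaluation = ratio B score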
# KCNQ1 inh valid: human KCNQ1 channel inhibition, validation assay; 93% of 1,600 active; AID 588353; KCNQ1 cell line, FluxOR thallium flux fluorescence; inhibition, % at 10 µM; shares compounds with KCNQ1 inh;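 active = primary screen active, with duplicate mean exceeding buffer control mean plus 3 SD of buffer wells, cut at about 28% in these data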;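 note: 0% = buffer control ratio and 100% = XE991 inhibitor control ratio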
# CHO KCNQ1 ctr: activity in parental CHO cells lacking KCNQ1 | shares compounds with KCNQ1 inh | parental CHO-K1, FluxOR thallium flux fluorescence ratio; active compounds read low; zero means no signal rise above baseline | fluorescence ratio (Tl flux) at 10 µM | 21% of 1,600 active | AID 588366;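 active = mean of duplicate thallium-flux fluorescence ratios in parental host cells more than 5 SD below the buffer control mean, cut at about 0.38 in these data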;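 note: ratio is peak minus minimum fluorescence divided by baseline fluorescence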
# KCNQ1 ephys val: blocks human KCNQ1 current in automated patch clamp; calls only at 10 µM; 20% of 490 active; KCNQ1-CHO cells; shares compounds with KCNQ1 inh;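 active = KCNQ1 current drop exceeding 3 SD of negative control wells, seen in both duplicate runs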;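 note: steady state current during a 2 s step from -80 to +40 mV; negative values mean current inhibition and positive values mean potentiation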
# KCNQ2 inh: selectivity of KCNQ1 inhibitors: inhibition of rat KCNQ2 channel. KCNQ2 cells, FluxOR thallium flux fluorescence. AID 651746. shares compounds with KCNQ1 inh. 71% of 1,600 active. inhibition, % at 10 µM;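 active = mean percent inhibition of the KCNQ2 thallium signal more than 5 SD above the buffer-only control wells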;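 note: KCNQ2 expressed in CHO cells; 0% = buffer control wells and 100% = XE-991 inhibitor control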
# KCNQ1-KCNE1 inh: human KCNQ1/KCNE1 inhibition in KCNQ1 specificity screen; shares compounds with KCNQ1 inh; KCNQ1/KCNE1 cells, FluxOR thallium flux fluorescence; 77% of 1,600 active; inhibition, % at 10 µM;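 active = mean percent inhibition of duplicate wells above the buffer-only control mean plus 3 SD of those controls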;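 note: 0% = buffer only wells and 100% = XE-991 inhibitor control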
# Active calls of the source: *; i = inactive; . = not tested or not shown. Compounds with a hit are over-represented: about 3.8% of the library has one in this group of screens.
SMILES,KCNQ1 inh,KCNK3 block,Kir21 block,hERG rescue,KCNK9 block,KCNQ1 pot,KCNQ1 inh valid,CHO KCNQ1 ctr,KCNQ2 inh,KCNQ1-KCNE1 inh,others
COCCC(=O)N1CCCC(C(=O)c2ccccc2SC)C1 (stereo unspecified),i,i,1.8,4,i,i,.,.,.,.,
CCOC(=O)C1=C(C)Nc2ccccc2N=C1NC(=O)Cc1ccc(Cl)c(Cl)c1,i,i,-0.14,-7,i,i,.,.,.,.,
CO/N=C/NC(=O)Cc1cn(-c2ncc(C(F)(F)F)cc2Cl)c2ccccc12,i,i,-0.75,-9,i,i,.,.,.,.,
CC1Cc2ccccc2N1C(=O)CNc1ccccc1N1CCCCC1 (stereo unspecified),7*,i,1.2,-14,i,i,81*,0.45,101%*,86%*,
COc1cccc(C2CC(c3cccs3)=NN2C(=O)CSc2nc3c(cnn3-c3ccc(F)cc3)c(=O)[nH]2)c1OC (stereo unspecified),15*,i,1.4,-7,i,i,116*,0.42,71%*,85%*,KCNQ1 ephys val=i
Cc1ccc(OCc2cc(C(=O)N3CCC(Oc4cccnc4)CC3)no2)cc1C,7*,i,0.37,-13,i,i,114*,0.42,83%*,52%*,KCNQ1 ephys val=i
Cc1cc2nc(CCN(C(=S)NCC(C)C)C3CCCC3)[nH]c2cc1C,8*,i,0.56,-11,i,i,167*,0.43,101%*,i,KCNQ1 ephys val=i
Cc1nc2ccc(Br)cc2c(-c2ccccc2)c1C(=O)O,6*,i,-1.4,-17,i,i,0,0.49,96%*,i,
Cc1cccc(C)c1OCc1cc(C(=O)N2CCC(c3ccncc3)CC2)no1,7*,i,-0.01,-22,i,i,113*,0.52,69%*,35%*,KCNQ1 ephys val=i
Cc1nn2c(NCCN3CCOCC3)c3c(nc2c1-c1ccccc1)CCCC3,7*,i,-1.3,-20,i,i,58*,0.47,82%*,73%*,
O=C(c1cc(COc2ccc3ncccc3c2)on1)N1CCC(O)CC1,i,i,0.29,-10,i,i,.,.,.,.,
COc1cccc(C2=CC(=O)C[C@H](c3ccc4c(c3)OCO4)C2)c1OC,.,i,.,.,.,.,.,.,.,.,
Cc1cc(C)c(S(=O)(=O)n2ccc3ccccc32)c(C)c1,9*,i,-3.2,-7,i,i,106*,0.38*,116%*,142%*,
c1ccc(-c2nc(N3CCCCC3)nc3ccccc23)cc1,7*,i,0.05,-12,i,i,118*,0.41,113%*,174%*,KCNQ1 ephys val=i
Cc1cc(OCCCC(=O)Nc2nnc(C3CC3)s2)ccc1Cl,.,i,.,.,.,.,.,.,.,.,
Cc1cc(NC(=O)CSc2nc(CCC3CCCC3)nc3ccccc23)no1,i,i,-0.03,-17,i,i,.,.,.,.,
Cc1cc(C)cc(NC(=O)CCC(=O)Nc2nnc(C(C)C)s2)c1,i,i,-0.29,-7,i,i,.,.,.,.,
CCOC(=O)c1nn(C23CC4CC(CC(C4)C2)C3)c2c1C(=O)N(c1ccc(C)cc1)C2=O,i,i,2.1,-7,i,i,.,.,.,.,

# Assay outcomes as filed in PubChem BioAssay.
